Screens: PubChem, several laboratories
In the library only some 1.3% were active in any assay of this set; here they are far more common.
MT1-MMP act inh = inhibitors of human MT1-MMP activation. HT1080 RFP-PRO-GFP cells, GFP/RFP ratio fluorescence, overnight; percent of plate control window, DMSO zero. GFP/RFP ratio change, % at 20 µM. 360,000 compounds, 0.061% hits. P50281;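 active means GFP/RFP ratio change of at least 30% with cell ATP level not reduced by more than half and red fluorescence within 50% of control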
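Assay system – RFP-PRO-GFP reporter HT1080 cells · Compound dosing – single dose of 20 µM compound, 1% DMSO final · Incubation – overnight compound exposure at 37 °C · Measure – GFP/RFP fluorescence ratio · Benchmarks – DMSO wells and RFP-L50D-GFP cells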
ANO1 activ = activators or potentiators of mouse TMEM16A chloride channel. HEK293 TMEM16A/YFP-H148Q/I152L, iodide quench fluorescence; hits give low values. 340,000 compounds, 0.3% hits. B-score at 10 µM. Q8BHY3. AID 623877;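 active means fluorescence-ratio B-score plate-corrected deviation score at least 3 library SD below zero, with starting fluorescence score within 5 deviations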;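 further: channel opened by trigger with iodide after compound preincubation; score built on the fluorescence ratio of max minus min over baseline; more negative score means more quench and so TMEM16A activation or potentiation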
TMEM16A inh = inhibitors of mouse TMEM16A calcium-activated chloride channel; Q8BHY3; HEK293 TMEM16A/YFP iodide influx fluorescence, ionomycin; normalized B-score (activity score, 25-100; higher = stronger inhibition) at 10 µM; 310,000 compounds, 1.2% hits; AID 588511;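 active means ratio plate-corrected score three or more library SD toward inhibition, starting fluorescence score within five deviations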;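 further: score derived from kinetic fluorescence span divided by baseline fluorescence per well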
DAGLB inh = blocks human DAGLB lipase activity. 340,000 compounds, 0.059% hits. HEK293T DAGLB membrane lysate, EnzChek fluorogenic substrate. Q8NCG7. inhibition, % at 5.17 µM; in the data active means inhibition above about 34%
Target sequence (Q8NCG7 whole entry, looked up): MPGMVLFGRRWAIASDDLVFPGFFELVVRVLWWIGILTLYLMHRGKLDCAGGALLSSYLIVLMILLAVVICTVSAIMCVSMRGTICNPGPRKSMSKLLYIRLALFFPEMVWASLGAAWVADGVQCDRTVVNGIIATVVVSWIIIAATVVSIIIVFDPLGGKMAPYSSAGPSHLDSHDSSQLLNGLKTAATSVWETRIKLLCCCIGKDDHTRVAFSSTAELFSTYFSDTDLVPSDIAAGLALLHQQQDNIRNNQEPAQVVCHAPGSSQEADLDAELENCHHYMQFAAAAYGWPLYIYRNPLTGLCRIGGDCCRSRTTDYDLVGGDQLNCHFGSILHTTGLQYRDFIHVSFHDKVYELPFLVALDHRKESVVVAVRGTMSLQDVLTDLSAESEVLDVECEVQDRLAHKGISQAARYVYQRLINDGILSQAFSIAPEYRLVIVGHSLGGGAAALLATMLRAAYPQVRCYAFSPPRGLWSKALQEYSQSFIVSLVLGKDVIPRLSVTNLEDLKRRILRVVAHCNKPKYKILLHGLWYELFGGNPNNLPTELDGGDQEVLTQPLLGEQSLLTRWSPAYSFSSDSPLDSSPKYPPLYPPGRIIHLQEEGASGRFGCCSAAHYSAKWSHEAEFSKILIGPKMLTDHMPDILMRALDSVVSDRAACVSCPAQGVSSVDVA
TMEM16A reconf = reconfirmed blocker of mouse TMEM16A calcium-activated chloride channel; HEK293 TMEM16A/YFP-H148Q, iodide quench fluorescence; ionomycin added to raise cell calcium; inhibition, % at 10 µM; shares compounds with TMEM16A inh; AID 652189; 2,300 compounds, 39% hits;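 active means mean duplicate percent inhibition, scaled so buffer wells are 0 and the reference blocker 100, over three buffer SD above buffer mean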
HEK293 Ca mobil = alters calcium mobilization in TMEM16A HEK293 cells, counter-screen; TMEM16A/YFP HEK293, Fluo4 calcium mobilization; AID 652231; shares compounds with TMEM16A inh; 2,300 compounds, 2% hits; calcium response (% of ionomycin), % at 10 µM;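 active means duplicate-averaged calcium signal over 20% of the ionomycin maximum, relative to buffer baseline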;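 further: each well's signal is peak minus trough fluorescence divided by its pre-addition baseline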
YFP-HEK293 quench = counter-screen for TMEM16A inhibitors: effect in parental YFP-HEK293 cells; 2,300 tested, under 10 active; shares compounds with TMEM16A inh; iodide YFP quench, ionomycin; AID 652233; YFP ratio F(max-min)/F0 at 10 µM;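 active means yellow fluorescent protein signal ratio exceeding the buffer control mean by over 5 SD of those controls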;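 further: ratio is mean of duplicate wells from kinetic YFP trace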
ClC-1 inh = rat ClC-1 inhibition, TMEM16A specificity screen; shares compounds with TMEM16A inh; CHO ClC-1-YFP, iodide influx fluorescence quench; iodide control reads 0, buffer control 100; ratio percent, % at 10 µM; 2,300 tested, under 10 active;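 active means duplicate-mean ratio percent above the mean of iodide-only control wells, which defines zero, plus 5 of their SD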;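 further: higher percent means stronger block of ClC-1 iodide influx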
Each line names hits and unclear results; the compound was inactive in the other large screens (follow-up assays come after a bar, where shown).

Cc1ccc(S(=O)(=O)N2CCOCC2)cc1NC(=O)COc1ccccc1Cc1ccccc1	none (no result: TMEM16A inh)
CCCC(=O)c1ccc(N2CCN(C(=O)c3ccccc3Br)CC2)c(F)c1	TMEM16A inh 100 | TMEM16A reconf 20.0% | HEK293 Ca mobil inactive | YFP-HEK293 quench inactive | ClC-1 inh inactive
C[C@H](O)[C@@H]1C(=O)N2CCc3ccc(N4CCN(C)CC4)cc3[C@@H]2C[C@@H]1N(C)C(=O)c1ccc(C#N)cc1	none (no result: ANO1 activ, TMEM16A inh)
O=S(=O)(NCCSCc1c(Cl)cccc1Cl)c1ccc2c(c1)OCCO2	TMEM16A inh 25 | TMEM16A reconf inactive | HEK293 Ca mobil inactive | YFP-HEK293 quench inactive | ClC-1 inh inactive
CC1(C)CC2CC(C)(CN2C(=O)COC(=O)c2cncc(Br)c2)C1 (stereo not given)	none (no result: TMEM16A inh)
Cc1[nH]nc(-c2ccc(O)cc2O)c1Oc1ccccc1	TMEM16A inh 100 | TMEM16A reconf 24.0% | HEK293 Ca mobil inactive | YFP-HEK293 quench inactive | ClC-1 inh inactive
CC(=O)Nc1nnc(-c2ccc3c(c2)CCCC3)o1	none
CCCn1c(=O)c(C(=O)NNC(=O)c2ccccc2Cl)c(O)c2ccccc21	ANO1 activ -4.6, TMEM16A inh 100 | TMEM16A reconf inactive | HEK293 Ca mobil inactive | YFP-HEK293 quench inactive | ClC-1 inh inactive
COc1cc(/C=C2/C(=O)NN(c3cccc(C)c3)C2=O)cc([N+](=O)[O-])c1O	none
CN(Cc1cccc2ccccc12)C(=O)c1cc(COc2c(F)cccc2F)on1	none
COCCCNC(=S)N1CCN(c2nc(-c3ccccc3)cs2)CC1	TMEM16A inh 25 | TMEM16A reconf inactive | HEK293 Ca mobil inactive | YFP-HEK293 quench inactive | ClC-1 inh inactive
CCOC(=O)C1=C(C)N=c2s/c(=C/c3ccc(OCC(=O)O)cc3)c(=O)n2C1c1ccc(F)cc1 (stereo not given)	none | TMEM16A reconf inactive | HEK293 Ca mobil 29.5% | YFP-HEK293 quench inactive | ClC-1 inh inactive
O=C(Nc1ccc(Cl)cc1)c1csc(Cc2ccccc2)n1	TMEM16A inh 25 | TMEM16A reconf 30.5% | HEK293 Ca mobil inactive | YFP-HEK293 quench inactive | ClC-1 inh inactive
COc1ccc(C(=O)C2CCN(CC(=O)Nc3ccccc3F)CC2)cc1	TMEM16A inh 25 | TMEM16A reconf inactive | HEK293 Ca mobil inactive | YFP-HEK293 quench inactive | ClC-1 inh inactive
Cc1nn(CCCC(=O)Nc2sc3c(c2C#N)CCC3)c(C)c1[N+](=O)[O-]	none
O=C(CCc1ccc(S(=O)(=O)N2CCOCC2)cc1)Oc1ccccc1	TMEM16A inh 25 | TMEM16A reconf inactive | HEK293 Ca mobil inactive | YFP-HEK293 quench inactive | ClC-1 inh inactive
O=C(O)[C@H](Cc1ccccc1)N1C(=O)c2ccncc2C1=O	TMEM16A inh 100 | TMEM16A reconf inactive | HEK293 Ca mobil inactive | YFP-HEK293 quench inactive | ClC-1 inh inactive
CCS(=O)(=O)c1ncc(Cl)c(C(=O)Nc2ccc(S(=O)(=O)N(C)c3ccccc3)cc2)n1	none
O=C(c1ccc(COc2ccccc2Cl)o1)N1CCN(Cc2ccc3c(c2)OCO3)CC1	none
CCOc1ccc(C(=O)NCC(C)NC(=O)c2ccc(OCC)cc2)cc1 (stereo not given)	TMEM16A inh 25 | TMEM16A reconf inactive | HEK293 Ca mobil inactive | YFP-HEK293 quench inactive | ClC-1 inh inactive
COc1cccc(-c2cc3onc(-c4ccccc4)c3c(=O)n2C)c1	TMEM16A inh 25 | TMEM16A reconf inactive | HEK293 Ca mobil inactive | YFP-HEK293 quench inactive | ClC-1 inh inactive
Cc1cc(N2CCCC2=O)cc(C)c1S(=O)(=O)NCCOc1ccc(C(C)(C)C)cc1	TMEM16A inh 25 | TMEM16A reconf inactive | HEK293 Ca mobil inactive | YFP-HEK293 quench inactive | ClC-1 inh inactive
N#CC(c1ccccc1)c1ccc2c(C(F)(F)F)cc(C(F)(F)F)nc2n1 (stereo not given)	TMEM16A inh 100 | TMEM16A reconf 42% | HEK293 Ca mobil inactive | YFP-HEK293 quench inactive | ClC-1 inh inactive
Cc1cc(NC(=O)CSc2nnc(-c3ccncc3)n2Cc2ccccc2)n(-c2ccccc2)n1	none
CCN(C(=O)COC(=O)c1cnc(C)cn1)C1CCCCC1	TMEM16A inh 100 | TMEM16A reconf inactive | HEK293 Ca mobil inactive | YFP-HEK293 quench inactive | ClC-1 inh inactive
COc1ccc(C(C)(O)c2nc(-c3ccccc3OC)cs2)cc1 (stereo not given)	none (no result: ANO1 activ, TMEM16A inh, DAGLB inh)
O=C1NCCNC1c1ccccc1 (stereo not given)	none (no result: TMEM16A inh)
O=P(c1ccccc1)(c1ccccc1)c1ccccc1C(Br)Br	none (no result: ANO1 activ, TMEM16A inh)
CC1=CC(=O)C=C(C)C1=NOS(=O)(=O)c1ccccc1	none (no result: TMEM16A inh)
O=C(c1nnsc1S(=O)c1ccc(Cl)cc1)N1CCOCC1 (stereo not given)	none (no result: TMEM16A inh)
CCn1cc(C(=O)OCC(=O)OC2CC(C)CCC2C(C)C)c(=O)c2ccc(C)nc21 (stereo not given)	TMEM16A inh 25 | TMEM16A reconf inactive | HEK293 Ca mobil inactive | YFP-HEK293 quench inactive | ClC-1 inh inactive
S=C(NCc1ccc(Cl)cc1Cl)NC1CCCCC1	TMEM16A inh 25 | TMEM16A reconf 52% | HEK293 Ca mobil inactive | YFP-HEK293 quench inactive | ClC-1 inh inactive
CN(C)S(=O)(=O)c1ccc2nc(NC(=O)c3cccnc3)sc2c1	none
COC(=O)[C@@]12C[C@@H](CC(=O)N3CCN(C(=O)c4ccco4)CC3)C(=O)N(Cc3cccc4ccccc34)C1=CCC(C)(C)C2	none (no result: ANO1 activ, TMEM16A inh, DAGLB inh)
Cc1cc(C(=O)COc2ccc(-c3nnco3)cc2)c(C)n1Cc1ccccc1	TMEM16A inh 100 | TMEM16A reconf 18.0% | HEK293 Ca mobil inactive | YFP-HEK293 quench inactive | ClC-1 inh inactive
O=C(CSc1ccccc1F)NC(=O)NC1CCCC1	none (no result: ANO1 activ, TMEM16A inh)
CCCn1c(O)c(CN2CCCCC2)c(C)c(C#N)c1=O	none (no result: ANO1 activ) | TMEM16A reconf 20% | HEK293 Ca mobil inactive | YFP-HEK293 quench inactive | ClC-1 inh inactive
CCOC(=O)CNC(=O)CSc1nc2sc(C)c(C)c2c(=O)n1C	none | TMEM16A reconf inactive | HEK293 Ca mobil inactive | YFP-HEK293 quench inactive | ClC-1 inh inactive
O=C(CSc1ncnc2ccccc12)c1ccc2c(c1)OCCO2	TMEM16A inh 25 | TMEM16A reconf 39.0% | HEK293 Ca mobil inactive | YFP-HEK293 quench inactive | ClC-1 inh inactive
C=CC[n+]1c(-c2ccc(C)cc2)csc1Nc1ccc(NC(C)=O)cc1	none (no result: TMEM16A inh)
COc1ccccc1S(=O)(=O)N(C)C[C@@H]1OCc2cnnn2CCCC(=O)N([C@H](C)CO)C[C@H]1C	none (no result: ANO1 activ, TMEM16A inh)
COc1ccc(C(=O)N/C(=C\c2cn(S(=O)(=O)N(C)C)c3ccccc23)C(=O)N2CCCC2)cc1	none (no result: ANO1 activ, TMEM16A inh)
